Experimental data taken from ChEMBL document CHEMBL1806473, “Structure-based optimization of click-based histone deacetylase inhibitors” (Eur J Med Chem, 2011).

Legend:
HL-60(TB) = experiment: Antiproliferative activity against human HL-60(TB) cells by SRB assay; assay type: functional
How it was run: (§1)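 Tested in the NCI in vitro disease-oriented human tumour cell line screen, with screening performed by NCI. Growth was read by SRB signal over the drug incubation period at five concentrations: 100, 10, 1.0, 0.1 and 0.01 μM. GI50 is the concentration that reduces growth of treated cells to half that of control cells.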

MOLT-4 [1] = experiment: Antiproliferative activity against human MOLT4 cells by SRB assay; assay type: functional
How it was run: (§2)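 Tested in the NCI in vitro human tumor cell line screen, run by the National Cancer Institute. Each compound was given at five concentrations (100, 10, 1.0, 0.1 and 0.01 μM). GI50 is the drug concentration that reduces growth of treated cells to half that of control cells during drug incubation, judged from the SRB signal.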

RPMI-8226 = experiment: Antiproliferative activity against human RPMI8226 cells by SRB assay; assay type: functional; how it was run: as §2
SR = experiment: Antiproliferative activity against human SR cells by SRB assay; assay type: functional
How it was run: (§3)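 Cell growth was tested in the NIH in vitro disease-oriented human tumor cell line screen, which NCI ran for these compounds. Compounds were tested at five concentrations (100, 10, 1.0, 0.1 and 0.01 μM), and growth was read by SRB signal. GI50 is the drug concentration that reduces growth of treated cells to half that of control cells during drug incubation.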

EKVX [2] = experiment: Antiproliferative activity against human EKVX cells by SRB assay; assay type: functional; how it was run: as §2
HOP-62 [3] = experiment: Antiproliferative activity against human HOP62 cells by SRB assay; assay type: functional; how it was run: as §2
NCI-H226 [4] = experiment: Antiproliferative activity against human NCI-H226 cells by SRB assay; assay type: functional; how it was run: as §2
NCI-H23 = experiment: Antiproliferative activity against human NCI-H23 cells by SRB assay; assay type: functional; how it was run: as §2
COLO 205 = experiment: Antiproliferative activity against human COLO205 cells by SRB assay; assay type: functional; how it was run: as §2
HCT-15 = experiment: Antiproliferative activity against human HCT15 cells by SRB assay; assay type: functional; how it was run: as §2
HT-29 = experiment: Antiproliferative activity against human HT-29 cells by SRB assay; assay type: functional; how it was run: as §2
KM12 [5] = experiment: Antiproliferative activity against human KM12 cells by SRB assay; assay type: functional; how it was run: as §2
SF-295 = experiment: Antiproliferative activity against human SF295 cells by SRB assay; assay type: functional; how it was run: as §2
SK-MEL-28 [6] = experiment: Antiproliferative activity against human SK-MEL-28 cells by SRB assay; assay type: functional; how it was run: as §2
OVCAR-4 = experiment: Antiproliferative activity against human OVCAR4 cells by SRB assay; assay type: functional; how it was run: as §2
OVCAR-5 [7] = experiment: Antiproliferative activity against human OVCAR5 cells by SRB assay; assay type: functional; how it was run: as §2
NCI/ADR-RES [8] = experiment: Antiproliferative activity against human NCI/ADR-RES cells by SRB assay; assay type: functional; how it was run: as §2
SK-OV-3 = experiment: Antiproliferative activity against human SKOV3 cells by SRB assay; assay type: functional; how it was run: as §2
CAKI-1 [9] = experiment: Antiproliferative activity against human Caki1 cells by SRB assay; assay type: functional; how it was run: as §2
TK-10 = experiment: Antiproliferative activity against human TK10 cells by SRB assay; assay type: functional; how it was run: as §3
PC-3 [10] = experiment: Antiproliferative activity against human PC3 cells by SRB assay; assay type: functional; how it was run: as §2
MDA-MB-231 = experiment: Antiproliferative activity against human MDA-MB-231 cells by SRB assay; assay type: functional; how it was run: as §2
CCRF-CEM = experiment: Cytotoxicity against human CCRF-CEM cells; assay type: cell-based
MOLT-4 [11] = experiment: Cytotoxicity against human MOLT4 cells; assay type: cell-based
EKVX [12] = experiment: Cytotoxicity against human EKVX cells; assay type: cell-based; how it was run: as §1
HOP-62 [13] = experiment: Cytotoxicity against human HOP62 cells; assay type: cell-based; how it was run: as §1
HOP-92 = experiment: Cytotoxicity against human HOP92 cells; assay type: cell-based
NCI-H226 [14] = experiment: Cytotoxicity against human NCI-H226 cells; assay type: cell-based
HCT-116 = experiment: Cytotoxicity against human HCT116 cells; assay type: cell-based; how it was run: as §1
KM12 [15] = experiment: Cytotoxicity against human KM12 cells; assay type: cell-based
SNB-19 = experiment: Cytotoxicity against human SNB19 cells; assay type: cell-based
How it was run: (§4)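 Screened by NCI in its in vitro disease-oriented human tumour cell line panel. Compounds tested at five concentrations (100, 10, 1.0, 0.1 and 0.01 μM). Growth read by sulforhodamine B (SRB) signal. GI50 is the concentration reducing growth of treated cells to half that of control cells during the drug incubation.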

SNB-75 = experiment: Cytotoxicity against human SNB75 cells; assay type: cell-based; how it was run: as §4
U-251 = experiment: Cytotoxicity against human U251 cells; assay type: cell-based; how it was run: as §4
Malme-3M = experiment: Cytotoxicity against human MALME-3M cells; assay type: cell-based; how it was run: as §1
M14 = experiment: Cytotoxicity against human M14 cells; assay type: cell-based
SK-MEL-28 [16] = experiment: Cytotoxicity against human SK-MEL-28 cells; assay type: cell-based
SK-MEL-5 = experiment: Cytotoxicity against human SK-MEL-5 cells; assay type: cell-based
OVCAR-3 = experiment: Cytotoxicity against human OVCAR3 cells; assay type: cell-based; how it was run: as §1
OVCAR-5 [17] = experiment: Cytotoxicity against human OVCAR5 cells; assay type: cell-based; how it was run: as §1
NCI/ADR-RES [18] = experiment: Cytotoxicity against human NCI/ADR-RES cells; assay type: cell-based; how it was run: as §1
A498 = experiment: Cytotoxicity against human A498 cells; assay type: cell-based
CAKI-1 [19] = experiment: Cytotoxicity against human Caki1 cells; assay type: cell-based
RXF 393 = experiment: Cytotoxicity against human RXF393 cells; assay type: cell-based; how it was run: as §1
SN12C = experiment: Cytotoxicity against human SN12C cells; assay type: cell-based; how it was run: as §4
PC-3 [20] = experiment: Cytotoxicity against human PC3 cells; assay type: cell-based
MCF7 = experiment: Cytotoxicity against human MCF7 cells; assay type: cell-based
T47D = experiment: Cytotoxicity against human T47D cells; assay type: cell-based; how it was run: as §4
MDA-MB-468 = experiment: Cytotoxicity against human MDA-MB-468 cells; assay type: cell-based; how it was run: as §1

## O=C(/C=C/c1ccc(CN(CCO)CCc2c[nH]c3ccccc23)cc1)NO [DACINOSTAT]
HL-60(TB)
  GI50: 249 nM
MOLT-4 [1]
  GI50: 311 nM
RPMI-8226
  GI50: 523 nM
SR
  GI50: 2990 nM
EKVX [2]
  GI50: 1750 nM
HOP-62 [3]
  GI50: 502 nM
NCI-H226 [4]
  GI50: 1410 nM
NCI-H23
  GI50: 1500 nM
COLO 205
  GI50: 1080 nM
HCT-15
  GI50: 2070 nM
HT-29
  GI50: 566 nM
KM12 [5]
  GI50: 1040 nM
SF-295
  GI50: 743 nM
SK-MEL-28 [6]
  GI50: 993 nM
OVCAR-4
  GI50: 3210 nM
OVCAR-5 [7]
  GI50: 260 nM
NCI/ADR-RES [8]
  GI50: 180 nM
SK-OV-3
  GI50: 524 nM
CAKI-1 [9]
  GI50: 619 nM
TK-10
  GI50: 495 nM
PC-3 [10]
  GI50: 1300 nM
MDA-MB-231
  GI50: 1960 nM
CCRF-CEM
  LC50: > 100000 nM
MOLT-4 [11]
  LC50: 86900 nM
EKVX [12]
  LC50: > 100000 nM
HOP-62 [13]
  LC50: > 100000 nM
HOP-92
  LC50: 68200 nM
NCI-H226 [14]
  LC50: 20000 nM
HCT-116
  LC50: 51200 nM
KM12 [15]
  LC50: 29900 nM
SNB-19
  LC50: 31700 nM
SNB-75
  LC50: > 100000 nM
U-251
  LC50: 5820 nM
Malme-3M
  LC50: 82000 nM
M14
  LC50: 93800 nM
SK-MEL-28 [16]
  LC50: 31900 nM
SK-MEL-5
  LC50: 4020 nM
OVCAR-3
  LC50: 51000 nM
OVCAR-5 [17]
  LC50: 38900 nM
NCI/ADR-RES [18]
  LC50: > 100000 nM
A498
  LC50: 5880 nM
CAKI-1 [19]
  LC50: 5790 nM
RXF 393
  LC50: 15300 nM
SN12C
  LC50: > 100000 nM
PC-3 [20]
  LC50: 73500 nM
MCF7
  LC50: > 100000 nM
T47D
  LC50: > 100000 nM
MDA-MB-468
  LC50: 94300 nM
